Results reported in ChEMBL document CHEMBL1156841, “Carbonic anhydrase activators: activation of the beta-carbonic anhydrases from the pathogenic fungi Candida albicans and Cryptococcus neoformans with amines and amino acids” (Bioorg Med Chem, 2010).

T1: Carbonic anhydrase (Candida albicans (strain SC5314 / ATCC MYA-2876) (Yeast)) (UniProt Q5AJ71)
T1 sequence (whole entry): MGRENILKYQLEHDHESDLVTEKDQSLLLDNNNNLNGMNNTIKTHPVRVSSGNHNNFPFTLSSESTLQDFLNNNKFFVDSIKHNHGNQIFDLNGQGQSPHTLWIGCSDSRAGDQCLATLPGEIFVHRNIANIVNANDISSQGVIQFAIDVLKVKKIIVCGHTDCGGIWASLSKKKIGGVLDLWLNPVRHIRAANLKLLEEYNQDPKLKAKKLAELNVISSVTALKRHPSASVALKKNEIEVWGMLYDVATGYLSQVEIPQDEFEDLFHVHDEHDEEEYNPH

T2: Carbonic anhydrase 2 (Cryptococcus neoformans) (UniProt Q3I4V7)
T2 sequence (whole entry): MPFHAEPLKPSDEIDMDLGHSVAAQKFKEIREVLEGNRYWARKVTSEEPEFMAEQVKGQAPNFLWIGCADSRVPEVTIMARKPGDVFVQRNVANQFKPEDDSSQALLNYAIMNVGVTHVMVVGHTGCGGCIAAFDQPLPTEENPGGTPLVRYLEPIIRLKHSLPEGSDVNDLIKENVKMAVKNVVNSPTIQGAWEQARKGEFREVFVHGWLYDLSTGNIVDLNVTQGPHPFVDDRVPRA

B1: Carbonic anhydrase 2 (Cryptococcus neoformans), Q3I4V7 (protein)
chain: T2 sequence (whole entry)
B2: Carbonic anhydrase (Candida albicans (strain SC5314 / ATCC MYA-2876) (Yeast)), Q5AJ71 (protein)
chain: T1 sequence (whole entry)

Tests used:
[1] = target: T1, Carbonic anhydrase (Candida albicans (strain SC5314 / ATCC MYA-2876) (Yeast)); assay: Activation of Candida albicans beta-carbonic anhydrase Nce103 by stopped flow CO2 hydration assay
Outline: (§1)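 Recombinant enzyme (prepared as in earlier work) preincubated with activator 15 min at room temperature. Stopped-flow CO2 hydration at 25 °C followed for 10 s, read with phenol red (0.2 mM) at 557 nm. Buffer was 20 mM Tris pH 8.3 with 20 mM NaClO4. CO2 ranged 1.7–17 mM. Initial velocity came from at least six traces of the first 5–10% of reaction, with the uncatalyzed rate subtracted. KA was fitted from activation versus activator concentration, using dilutions from a 10 mM aqueous stock. Mean of at least three determinations.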

[2] = target: T2, Carbonic anhydrase 2 (Cryptococcus neoformans); assay: Activation of Cryptococcus neoformans beta-carbonic anhydrase Can2 by stopped flow CO2 hydration assay; outline: as §1
[3] = substrate: NCCc1c[nH]cn1; conditions: Cryptococcus neoformans
[4] = substrate: NCCc1c[nH]cn1; conditions: Cryptococcus neoformans; 10 uM
[5] = substrate: NCCc1c[nH]cn1; conditions: Candida albicans
[6] = substrate: NCCc1c[nH]cn1; conditions: Candida albicans; 10 uM

| Molecule | KA [1] [µM] | KA [2] [µM] | further results |
| --- | --- | --- | --- |
| NCCN1CCOCC1 | 25.4 | 40.1 | – |
| NCCc1c[nH]c2ccc(O)cc12 | 28.6 | 46.7 | – |
| N[C@@H](Cc1ccccc1)C(=O)O | 15.5 | 44.1 | – |
| N[C@@H](Cc1c[nH]c2ccccc12)C(=O)O | 19.2 | 28.7 | – |
| NCCc1c[nH]cn1 | 18.4 | 33.2 | – |
| N[C@H](Cc1ccc(O)c(O)c1)C(=O)O | 2.5 | 35.1 | – |
| N[C@H](Cc1c[nH]c2ccccc12)C(=O)O | 43 | 42.1 | – |
| N[C@@H](Cc1ccc(O)c(O)c1)C(=O)O | 0.96 | 43.3 | – |
| CNC[C@@H](O)c1ccc(O)c(O)c1 | 13.2 | 32.8 | – |
| NCCc1ccc(O)c(O)c1 | 18.5 | 34.6 | – |
| NCCc1ccccn1 | 30.2 | 46.3 | – |
| NCc1ccccn1 | 29.1 | 47 | – |
| N[C@@H](Cc1ccc(O)cc1)C(=O)O | 46.1 | 29.5 | – |
| Nc1ccc(C[C@H](N)C(=O)O)cc1 | 23.7 | 30.4 | – |
| NCCN1CCNCC1 | 17.3 | 44.9 | – |
| N[C@@H](Cc1c[nH]cn1)C(=O)O | 24.1 | 45 | – |
| N[C@H](Cc1c[nH]cn1)C(=O)O | 19.5 | 47.2 | – |
| N[C@H](Cc1ccccc1)C(=O)O | 8.4 | 45.2 | – |
| B1 | – | – | Km [3]: 9 mM; kcat [3]: 3.9 ×10⁵ /s; kcat [4]: 6.8 ×10⁵ /s |
| B2 | – | – | Km [5]: 8.2 mM; kcat [5]: 8 ×10⁵ /s; kcat [6]: 20.1 ×10⁵ /s |
